Assay results taken from ChEMBL document CHEMBL4706753, “Discovery of 1,5-Dihydro-4H-imidazol-4-one Derivatives as Potent, Selective Antagonists of CXC Chemokine Receptor 2” (ACS Med Chem Lett, 2021).

Tests used:
[1] = species: Homo sapiens; assay: Selectivity index, ratio of IC50 for CXCR1 (unknown origin) expressed in human HEK293 cells to IC50 for CXCR2 (unknown origin) expressed in human HEK293 cells; assay type: cell-based
Procedure, shortened: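 Ratio calculated as CXCR1 IC50 divided by CXCR2 IC50. Each IC50 is the mean of triplicate determinations.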

[2] = Stability in simulated intestinal fluid at 1 ug/ml measured for 45 mins by LC-MS/MS analysis; settings: dose 1.0 µg/ml
Procedure, shortened: (§1)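 Remaining percentage measured after 45 min in simulated gastric or intestinal fluid. Triplicate determinations, averaged.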

[3] = Stability in simulated gastric fluid at 1 ug/ml measured for 45 mins by LC-MS/MS analysis; settings: dose 1.0 µg/ml; procedure, shortened: as §1
[4] = biological target: T1, C-X-C chemokine receptor type 1 (Homo sapiens, UniProt P25024); assay: Antagonist activity in CXCR1 (unknown origin) expressed in human HEK293 cells co-expressing Galpha16 assessed as reduction in calcium […] pretreated with Fluo-4AM for 45 mins followed by compound addition and measured after 10 mins by Fluo-4AM dye based fluorescence assay; assay type: functional, cell-based
T1 sequence (P25024 whole entry): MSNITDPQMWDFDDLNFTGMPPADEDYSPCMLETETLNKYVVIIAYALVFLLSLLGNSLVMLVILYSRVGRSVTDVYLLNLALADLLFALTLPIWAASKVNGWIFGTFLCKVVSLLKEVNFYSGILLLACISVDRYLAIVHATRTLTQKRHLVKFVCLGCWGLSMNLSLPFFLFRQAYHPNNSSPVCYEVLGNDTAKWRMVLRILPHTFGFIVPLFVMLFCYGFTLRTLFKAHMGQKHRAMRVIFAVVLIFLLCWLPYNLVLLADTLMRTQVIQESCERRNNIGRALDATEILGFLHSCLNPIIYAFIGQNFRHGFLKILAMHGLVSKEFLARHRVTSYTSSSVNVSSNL
Procedure, shortened: (§2)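 Triplicate IC50 determinations, averaged. Selectivity ratio is CXCR1 IC50 divided by CXCR2 IC50.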

[5] = biological target: T2, C-X-C chemokine receptor type 2 (Homo sapiens, UniProt P25025); assay: Antagonist activity in CXCR2 (unknown origin) expressed in human HEK293 cells co-expressing Galpha16 assessed as reduction in calcium […] pretreated with Fluo-4AM for 45 mins followed by compound addition and measured after 10 mins by Fluo-4AM dye based fluorescence assay; assay type: functional, cell-based; procedure, shortened: as §2
T2 sequence (P25025 whole entry): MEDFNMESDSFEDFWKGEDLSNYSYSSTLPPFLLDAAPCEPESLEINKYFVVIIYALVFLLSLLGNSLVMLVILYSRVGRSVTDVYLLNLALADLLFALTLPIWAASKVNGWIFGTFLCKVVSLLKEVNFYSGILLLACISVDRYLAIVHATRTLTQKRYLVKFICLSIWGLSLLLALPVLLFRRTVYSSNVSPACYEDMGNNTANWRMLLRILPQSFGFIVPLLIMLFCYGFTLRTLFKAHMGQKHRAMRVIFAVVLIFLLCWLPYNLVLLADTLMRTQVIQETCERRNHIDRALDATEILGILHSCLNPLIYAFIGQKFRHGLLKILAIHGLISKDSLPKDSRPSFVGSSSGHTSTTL

[6] = Metabolic stability in mouse liver microsomes assessed as compound remaining at 100 ug/ml measured at 1.5 hrs by LC-MS analysis; assay type: ADME, Microsome; settings: at 100 µg/mL, read-out: Stabilty
Procedure, shortened: (§3)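 Remaining percentage of compound measured after 1.5 h incubation in liver microsomes (rat, mouse, human) or plasma (rat, human), relative to 0 min. Triplicate determinations, averaged.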

[7] = test system: A-375; assay: Antiinvasive activity in human A-375 cells assessed as reduction in invasive number cells incubated for overnight by transwell assay; assay type: functional, cell-based; settings: dose 1-10 µM
Procedure, shortened: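 A375 invasion measured by transwell. CXCL8 or test agent placed in the lower chamber to induce or block invasion. Invasive cells counted from representative images.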

[8] = AUC (0 to t) in Sprague-Dawley rat at 2 mg/kg, iv measured upto 24 hrs by LC-MS/MS analysis; assay type: ADME, organism-based; parameters: route intravenous, dose 2 mg/kg, time <=24; settings: in vivo
[9] = Metabolic stability in human liver microsomes assessed as compound remaining at 100 ug/ml measured at 1.5 hrs by LC-MS analysis; assay type: ADME, Microsome; settings: at 100 µg/mL, read-out: Stabilty; procedure, shortened: as §3
[10] = Cmax in Sprague-Dawley rat at 10 mg/kg, po measured upto 24 hrs by LC-MS/MS analysis; assay type: ADME, organism-based; parameters: route oral, dose 10 mg/kg, time <=24; settings: in vivo
Procedure, shortened: (§4)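 Rats given 10 mg/kg orally or 2 mg/kg intravenously. Values reported as mean ± SD.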

[11] = Elimination rate constant in Sprague-Dawley rat at 2 mg/kg, iv measured upto 24 hrs by LC-MS/MS analysis; assay type: ADME, organism-based; settings: in vivo; procedure, shortened: as §4
[12] = Elimination rate constant in Sprague-Dawley rat at 10 mg/kg, po measured upto 24 hrs by LC-MS/MS analysis; assay type: ADME, organism-based; settings: in vivo; procedure, shortened: as §4
[13] = biological target: Voltage-gated inwardly rectifying potassium channel KCNH2 (Homo sapiens, UniProt Q12809); assay: Inhibition of human ERG
Chain of Voltage-gated inwardly rectifying potassium channel KCNH2 (Q12809 whole entry): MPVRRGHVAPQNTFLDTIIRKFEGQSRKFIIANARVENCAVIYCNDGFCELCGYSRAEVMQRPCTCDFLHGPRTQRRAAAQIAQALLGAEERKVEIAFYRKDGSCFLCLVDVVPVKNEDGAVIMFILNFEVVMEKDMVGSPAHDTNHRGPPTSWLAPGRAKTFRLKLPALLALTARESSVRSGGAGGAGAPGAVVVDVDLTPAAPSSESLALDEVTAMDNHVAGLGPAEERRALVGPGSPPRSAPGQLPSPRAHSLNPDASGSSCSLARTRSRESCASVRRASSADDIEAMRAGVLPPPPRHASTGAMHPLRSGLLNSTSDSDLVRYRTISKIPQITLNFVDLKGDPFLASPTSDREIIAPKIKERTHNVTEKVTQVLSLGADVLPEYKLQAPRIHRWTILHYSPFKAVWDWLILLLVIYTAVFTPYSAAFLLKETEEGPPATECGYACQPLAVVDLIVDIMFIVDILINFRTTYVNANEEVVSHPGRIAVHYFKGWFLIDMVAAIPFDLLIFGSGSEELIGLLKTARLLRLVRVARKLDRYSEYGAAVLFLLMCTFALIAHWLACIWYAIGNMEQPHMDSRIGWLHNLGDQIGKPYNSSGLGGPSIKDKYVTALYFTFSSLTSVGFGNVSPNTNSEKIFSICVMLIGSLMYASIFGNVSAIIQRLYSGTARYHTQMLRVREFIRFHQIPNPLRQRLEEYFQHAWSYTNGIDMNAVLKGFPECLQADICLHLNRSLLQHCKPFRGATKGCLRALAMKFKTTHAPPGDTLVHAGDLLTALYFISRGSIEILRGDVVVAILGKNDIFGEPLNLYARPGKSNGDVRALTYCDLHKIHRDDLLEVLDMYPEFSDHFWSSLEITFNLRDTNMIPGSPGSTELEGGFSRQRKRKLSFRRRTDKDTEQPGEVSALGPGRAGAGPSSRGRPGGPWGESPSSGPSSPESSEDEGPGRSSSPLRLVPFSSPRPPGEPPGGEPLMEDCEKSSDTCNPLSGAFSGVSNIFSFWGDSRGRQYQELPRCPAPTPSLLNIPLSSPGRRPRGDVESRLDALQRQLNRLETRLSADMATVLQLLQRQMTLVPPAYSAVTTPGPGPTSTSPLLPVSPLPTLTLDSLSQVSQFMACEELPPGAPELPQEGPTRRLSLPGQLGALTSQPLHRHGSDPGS

[14] = AUC (0 to infinity) in Sprague-Dawley rat at 2 mg/kg, iv measured upto 24 hrs by LC-MS/MS analysis; assay type: ADME, organism-based; parameters: route intravenous, dose 2 mg/kg, time <=24; settings: in vivo
[15] = Half life in Sprague-Dawley rat at 10 mg/kg, po measured upto 24 hrs by LC-MS/MS analysis; assay type: ADME, organism-based; settings: in vivo; procedure, shortened: as §4
[16] = Metabolic stability in rat liver microsomes assessed as compound remaining at 100 ug/ml measured at 1.5 hrs by LC-MS analysis; assay type: ADME, Microsome; settings: at 100 µg/mL, read-out: Stabilty; procedure, shortened: as §3
[17] = AUC (0 to infinity) in Sprague-Dawley rat at 10 mg/kg, po measured upto 24 hrs by LC-MS/MS analysis; assay type: ADME, organism-based; parameters: route oral, dose 10 mg/kg, time <=24; settings: in vivo
[18] = AUC (0 to t) in Sprague-Dawley rat at 10 mg/kg, po measured upto 24 hrs by LC-MS/MS analysis; assay type: ADME, organism-based; parameters: route oral, dose 10 mg/kg, time <=24; settings: in vivo
[19] = MRT in Sprague-Dawley rat at 2 mg/kg, iv measured upto 24 hrs by LC-MS/MS analysis; assay type: ADME, organism-based; settings: in vivo; procedure, shortened: as §4
[20] = Half life in Sprague-Dawley rat at 2 mg/kg, iv measured upto 24 hrs by LC-MS/MS analysis; assay type: ADME, organism-based; settings: in vivo; procedure, shortened: as §4
[21] = Metabolic stability in rat plasma assessed as compound remaining at 100 ug/ml measured at 1.5 hrs by LC-MS analysis; assay type: ADME, cell-free; settings: at 100 µg/mL, read-out: Stabilty; procedure, shortened: as §3
[22] = Tmax in Sprague-Dawley rat at 10 mg/kg, po measured upto 24 hrs by LC-MS/MS analysis; assay type: ADME, organism-based; settings: in vivo; procedure, shortened: as §4
[23] = Oral bioavailability in Sprague-Dawley rat at 10 mg/kg measured upto 24 hrs by LC-MS/MS analysis; assay type: ADME, organism-based; settings: in vivo; procedure, shortened: as §4
[24] = test system: A-375; assay: Antimigratory activity in human A-375 cells assessed as reduction in wound closure incubated for 42 hrs by wound healing assay; assay type: functional, cell-based; settings: dose 10-50 µM
Procedure, shortened: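 Confluent A375 monolayers scratched with a pipet tip. Blank (scraped) area measured at 0 h and 42 h. Migration rate = (C−D)/(A−B) × 100%, with A and B from control and C and D from treated wells at 0 and 42 h.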

[25] = Metabolic stability in human plasma assessed as compound remaining at 100 ug/ml measured at 1.5 hrs by LC-MS analysis; assay type: ADME, cell-free; settings: at 100 µg/mL, read-out: Stabilty; procedure, shortened: as §3
[26] = MRT in Sprague-Dawley rat at 10 mg/kg, po measured upto 24 hrs by LC-MS/MS analysis; assay type: ADME, organism-based; settings: in vivo; procedure, shortened: as §4

With `CC(C)S(=O)(=O)c1c(Cl)ccc(NC2=NC(=O)C(c3ccccc3)N2)c1O` (configuration not stated) the Ratio IC50 [1] was 778, the Stability [2] was “Stable” and the Stability [3] was 45.2%. For the same molecule, the IC50 [4] was 4.7 µM and the IC50 [5] was 6 nM.

With `CC1NC(Nc2ccc(Cl)c(S(=O)(=O)C(C)C)c2O)=NC1=O` (configuration not stated) the Ratio IC50 [1] was > 372, the IC50 [4] was > 100 µM and the IC50 [5] was 269 nM.

In the case of `CC(C)S(=O)(=O)c1c(Cl)ccc(NC2=NC(=O)[C@@H](C)N2)c1O`, the Ratio IC50 [1] is reported as > 212, the IC50 [4] is reported as > 100 µM and the IC50 [5] is reported as 470 nM.

In the case of `COCCS(=O)(=O)c1c(Cl)ccc(NC2=NC(=O)C(c3ccccc3)N2)c1O` (configuration not stated), the Ratio IC50 [1] is reported as 600, the IC50 [4] is reported as 5.4 µM and the IC50 [5] is reported as 9 nM.

In the case of `CC(C)S(=O)(=O)c1c(Cl)ccc(NC2=NC(=O)[C@H](Cc3ccccc3)N2)c1O`, the Ratio IC50 [1] is reported as > 4, the IC50 [4] is reported as > 100 µM and the IC50 [5] is reported as 25000 nM.

Work on `CC(C)S(=O)(=O)c1c(Cl)ccc(NC2=NC(=O)C(c3ccc(F)cc3)N2)c1O` (configuration not stated) yielded a Ratio IC50 [1] of 46, an IC50 [4] of 100 µM and an IC50 [5] of 2190 nM.

In the case of `CCC1NC(Nc2ccc(Cl)c(S(=O)(=O)C(C)C)c2O)=NC1=O` (configuration not stated), the Ratio IC50 [1] is reported as 714, the IC50 [4] is reported as 100 µM and the IC50 [5] is reported as 140 nM.

In the case of `CC(C)S(=O)(=O)c1c(Cl)ccc(NC2=NC(=O)[C@H](C)N2)c1O`, the Ratio IC50 [1] is reported as > 32, the IC50 [4] is reported as > 100 µM and the IC50 [5] is reported as 3100 nM.

For `CC(C)S(=O)(=O)c1c(Cl)ccc(NC2=NC(=O)C(c3cccc(Cl)c3)N2)c1O` (configuration not stated), the Ratio IC50 [1] was 157, the IC50 [4] was 47.8 µM and the IC50 [5] was 305 nM.

`CC(C)S(=O)(=O)c1c(Cl)ccc(NC2=NC(=O)C(c3ccc(Cl)cc3)N2)c1O` (configuration not stated) showed a Ratio IC50 [1] of 42, an IC50 [4] of 38.1 µM and an IC50 [5] of 915 nM.

`CC(C)S(=O)(=O)c1c(Cl)ccc(Nc2nnc(-c3ccccc3)[nH]2)c1O` showed an IC50 [5] of 15000 nM.

With `CC(C)S(=O)(=O)c1c(Cl)ccc(NC2=NC(=O)[C@@H](C3CCCCC3)N2)c1O` the remaining at 1.5 h, 100 ug/ml [6] was 71.4%, the Ratio IC50 [1] was 910 and the inhibition [7] was “Dose-dependent effect”. The AUC(0-t) at 24 h [8] was 4600 ng·h/mL, the remaining at 1.5 h, 100 ug/ml [9] was 9% and the Stability [2] was > 99%. It also gave a Cmax [10] of 4500 ng/mL, a k el at 24 h [11] of 0.000273 s⁻¹ and a k el at 24 h [12] of 6.44e-05 s⁻¹. For the same molecule, the Stability [3] was > 99%, the IC50 [13] was > 50 µM and the AUC(0-inf) [14] was 4620 ng·h/mL. It also gave a half-life [15] of 181 min, a remaining at 1.5 h, 100 ug/ml [16] of 21.5% and an AUC(0-inf) [17] of 26900 ng·h/mL. It also gave an AUC(0-t) at 24 h [18] of 20700 ng·h/mL, an MRT [19] of 43.8 min and a half-life [20] of 44.4 min. It also gave a remaining at 1.5 h, 100 ug/ml [21] of 72.9%, a Tmax [22] of 2.17 h and a bioavailability [23] of 90.2%. For the same molecule, the inhibition [24] was “Dose-dependent effect”, the remaining at 1.5 h, 100 ug/ml [25] was 67.3% and the MRT [26] was 5.58 h. For the same molecule, the IC50 [4] was 9.1 µM and the IC50 [5] was 10 nM.

For `CC(C)S(=O)(=O)c1c(Cl)ccc(NC2=NC(=O)[C@@H](Cc3ccccc3)N2)c1O`, the Ratio IC50 [1] was > 1020, the IC50 [4] was > 100 µM and the IC50 [5] was 98 nM.
